As usually defined, the ED50 is the midpoint of the dose-response relation.

Common to all, as to assay type: functional
In assay [1] the test system is Rattus norvegicus. Kind of assay: Percent potentiation of L-5-hydroxytryptophan-induced seizures (head-twitching) at 10 mg/kg i.p. in rats. The following applies: route intraperitoneal. The method, boiled down: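 Male Wistar rats, groups of six, got pargyline HCl 75 mg/kg s.c. 4 h before testing and test drug i.p. (10 mL/kg) 30 min before. L-5-hydroxytryptophan 1 mg/kg i.p. in distilled water was then given. Rats were observed 5 min later for head motion and coarse tremors; continuous forelimb clonus counted as potentiation, normalized as percent versus vehicle control.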

A further assay concerns Mus musculus. Kind of assay: Inhibition of tetrabenazine-induced ptosis in mice following i.p. administration. The settings on record: ip. The method in brief:
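Male CD-1 mice, groups of five, received compound i.p.; tetrabenazine methanesulfonate 40 mg/kg i.p. followed 30 min later. After another 30 min, mice were housed singly and ptosis was scored (eyes closed 2, half open 1, open 0). ED50 and 95% confidence intervals came from linear regression of ptosis scores.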

Assay [2] relates to Rattus norvegicus. Kind of assay: Effective concentration required for potentiation of L-5-hydroxytryptophan-induced seizures (head-twitching) in rats (administered intraperitoneally). The following applies: ip. The method in brief: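 Male Wistar rats, groups of six, pretreated with pargyline HCl 75 mg/kg sc 4 h before testing. Test drug given ip (10 mL/kg) 30 min before testing, then L-5-hydroxytryptophan 1 mg/kg ip in distilled water. Head motion and coarse tremors were scored 5 min later, with continuous forelimb clonus counted as potentiation. Results are expressed as normalized percent potentiation versus vehicle control.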

Turning to `CN(C)[C@H]1CC[C@]2(CC1)OCc1ccccc12`, the Potentiation in the assay on Rattus norvegicus [1] was 0%. The molecule also had an ED50 in the assay with Mus musculus greater than 20 mg/kg.
As to `CC1O[C@]2(CC[C@@H](N(C)C)CC2)c2ccccc21` (stereo not given in full), the Potentiation in the assay on Rattus norvegicus [1] came out at 0%. In addition, the ED50 in the assay on Mus musculus turned out to be 20 mg/kg.
The corresponding values for `CN[C@H]1CC[C@]2(CC1)OC(c1ccc(Cl)cc1)c1ccccc12` (stereo not given in full) are 0% and greater than 20 mg/kg.
The corresponding values for `CCCC1(c2ccccc2)O[C@]2(CC[C@@H](N(C)C)CC2)c2ccccc21` (stereo not given in full) are 0% and greater than 20 mg/kg.
With `CN(C)[C@H]1CC[C@@]2(CC1)OC(c1ccccc1)c1ccccc12` (stereo not given in full), the Potentiation in the assay with Rattus norvegicus [1] is 0%. In the assay with Mus musculus, this molecule gave an ED50 greater than 20 mg/kg.
For the molecule `CN[C@H]1CC[C@]2(CC1)OC(c1ccccc1)c1ccccc12` (stereo not given in full), the Potentiation with Rattus norvegicus [1] is 0%. Further, in the assay with Mus musculus, the 50% effect level (ED50) was put at a dose of 2 mg/kg.
In the case of `CN[C@H]1CC[C@]2(CC1)OC(c1ccc(F)cc1)c1ccccc12` (stereo not given in full), in the assay with Rattus norvegicus [1], the Potentiation amounted to 0%. In the assay on Mus musculus, the 50% effect level (ED50) was put at a dose of 20 mg/kg.
As to `CN[C@H]1CC[C@@]2(CC1)OC(c1ccccc1)c1ccccc12` (stereo not given in full), in the assay with Rattus norvegicus [1], the Potentiation came to 50%. Moreover, in the assay on Mus musculus, the ED50 is greater than 20 mg/kg.
`CN[C@H]1CC[C@]2(CC1)OC(c1ccccc1C)c1ccccc12` (stereo not given in full): the Potentiation in the assay with Rattus norvegicus [1] amounted to 50%. The ED50 in the assay with Mus musculus is greater than 20 mg/kg.
The matching figures for `Cc1ccccc1C1O[C@]2(CC[C@@H](N(C)C)CC2)c2ccccc21` (stereo not given in full): 0% and greater than 20 mg/kg.
The matching figures for `Cc1ccc(C2O[C@]3(CC[C@@H](N(C)C)CC3)c3ccccc32)cc1` (stereo not given in full): 33% and greater than 20 mg/kg.
On to `CCC1(c2ccccc2)O[C@]2(CC[C@@H](N(C)C)CC2)c2ccccc21` (stereo not given in full), for which the Potentiation in the assay on Rattus norvegicus [1] came to 0%. In the assay on Mus musculus, the ED50 was greater than 20 mg/kg.
For `CN(C)[C@H]1CC[C@]2(CC1)OC(c1ccc(Cl)cc1)c1ccccc12` (stereo not given in full), the Potentiation in the assay with Rattus norvegicus [1] is on record as 0%. In the assay with Mus musculus, this molecule yielded an ED50 greater than 20 mg/kg.
On to `CN(C)[C@H]1CC[C@]2(CC1)OC(c1ccc(F)cc1)c1ccccc12` (stereo not given in full), for which, in the assay with Rattus norvegicus [1], the Potentiation was found to be 50%. The molecule further registered a 50% effective dose (ED50) in the assay on Mus musculus of 8.4 mg/kg.
The matching figures for `CN(C)[C@H]1CC[C@]2(CC1)OC(c1ccccc1)c1ccccc12` (stereo not given in full): 50% and 3.7 mg/kg.
With `CN(C)[C@H]1CC[C@]2(CC1)OC(C)(c1ccccc1)c1ccccc12` (stereo not given in full), the Potentiation in the assay with Rattus norvegicus [1] is 0%. Further, the ED50 in the assay with Mus musculus is greater than 20 mg/kg.
Regarding `CN(C)CCC=C1c2ccccc2CCc2ccccc21` [AMITRIPTYLINE], the results for the ED50 in the assay with Mus musculus and with Rattus norvegicus [2] were 1.5 mg/kg and 7.1 mg/kg, respectively.
Molecule `CNCCCN1c2ccccc2CCc2ccccc21` [DESIPRAMINE] yielded an ED50 in the assay with Mus musculus of 0.3 mg/kg.

Source of the values: ChEMBL document CHEMBL1121839, “Synthesis of spiro[isobenzofuran-1(3H),4'-piperidines] as potential central nervous system agents. 6. Synthesis, 13C NMR, and biological evaluation of cis- and trans-4-amino-3'-arylspiro[cyclohexane-1,1'(3'H)-isobenzofuran] derivatives” (1981).
